According to article PMC7931380 (ACS Omega, 2021):
Read-outs that look alike come from different tables or passages of the source.

Columns and labels:
[1] = assay type: in vivo, human
In short: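 Eight healthy men (21–65 y) taking no medicines or vitamins, randomized 1:1, double-blind crossover. After a ≥10 h fast, seated subjects swallowed 500 mg test formulation or 500 mg control (150 mg AA + 350 mg starch) with 240 mL water. Heparinized blood sampled 0.25–24 h post dose, spun 3500 rpm, 4 °C, 10 min; plasma at −20 °C, AA by HPLC; mean ± SD.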

[2] = Particle size and ζ-potential by dynamic light scattering; assay type: physicochemical; details: 25 °C
In short: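 Test-compound-loaded fiber-reinforced phospholipid vesicles were diluted 10-fold in distilled water to avoid scattering artefacts. Size and ζ-potential were then measured by dynamic light scattering on a Zetasizer Nano ZS at 25 °C, with intensity read at a scattering angle of 90.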

[3] = male, human, plasma, po, 150 mg
[4] = plasma vitamin C, single oral dose 500 mg (150 mg AA), fasting, mean ± SD

What does the source list for `O=C1O[C@H]([C@@H](O)CO)C(O)=C1O` [AA, L-ascorbic acid]?
Cmax [1, 3]: 12300 ± 3800 ng/mL; half-life [1, 3]: 3.14 ± 2.01 h; k el [1, 3]: 8.61e-05 s⁻¹; AUC0–t [1, 4]: 9.38 ± 4.91 mg·h/dL; AUC0–∞ [1, 4]: 9.66 ± 5.02 mg·h/dL; Tmax [1, 4]: 3.56 ± 0.62 h; AUC ([1]; single oral dose): 9.66 mg/dL; AUC0–t ([1]; single oral dose): 9.38 mg/dL; ζ-potential [2]: −20 to 10 mV
